Reference: ChEMBL document CHEMBL1135766, “Synthesis of conformationally constrained analogues of linezolid: structure-activity relationship (SAR) studies on selected novel tricyclic oxazolidinones” (2002)

How the values were obtained:
Staphylococcus aureus [1] = assay: In vitro antibacterial activity against methicillin resistant Staphylococcus aureus ATCC 33591 (S. a. 019); type: functional
Outline: (§1)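 Broth microdilution MIC per NCCLS guidelines in Mueller Hinton medium. Doubling dilutions from 256 to 1 μg/mL, inoculum (1–5) × 10⁵ CFU/mL, incubated overnight in ambient air at 35 °C. MIC is the lowest concentration giving complete growth inhibition. Linezolid and vancomycin served as controls.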

Enterococcus faecalis [2] = assay: In vitro antibacterial activity against Enterococcus faecalis ATCC 29212 (E. f. 034) vancomycin sensitive; type: functional; outline: as §1
Enterococcus faecalis [3] = assay: In vitro antibacterial activity against Enterococcus faecalis NCTC 12201 (E. f. 153) vancomycin resistant; type: functional; outline: as §1
Staphylococcus aureus [4] = assay: In vitro antibacterial activity against Staphylococcus aureus ATCC 29213 (S. a. 035); type: functional
Outline: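 Broth microdilution per NCCLS guidelines in Mueller Hinton medium. Doubling dilutions 256–1 μg/mL; inoculum (1–5) × 10⁵ CFU/mL; plates incubated overnight at 35 °C in ambient air. MIC read as the lowest concentration giving complete growth inhibition. Linezolid and vancomycin served as controls.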

Staphylococcus aureus [5] = assay: In vitro antibacterial activity against Staphylococcus aureus ATCC 49951 (S. a. 213); type: functional; outline: as §1
Enterococcus faecium = assay: In vitro antibacterial activity against Enterococcus faecium ATCC 12202 (E.fm 154) vancomycin resistant

Measured: MIC

O=C1CCC(=O)N1C[C@H]1CN(c2cc(F)c3c(c2)OC[C@@H]2CCCN32)C(=O)O1
> 32 µg/mL: Staphylococcus aureus [1] | Enterococcus faecalis [2] | Enterococcus faecalis [3] | Staphylococcus aureus [4] | Staphylococcus aureus [5] | Enterococcus faecium
